In ChEMBL document CHEMBL1126707, “Tetrapeptide tachykinin antagonists: synthesis and modulation of the physicochemical and pharmacological properties of a new series of partially cyclic analogs” (J Med Chem, 1993):
In brackets after ≈: the same amount, converted by molar mass. Peptide text beside a SMILES is read from it.

Legend:
Substance-P receptor [1] = target: T1, Substance-P receptor (Homo sapiens, UniProt P25103); assay: Tested for binding affinity against human NK-1 receptor transfected on CHO cells using [125I]-Tyr] SP as radioligand; type: cell-based
T1 sequence (P25103 whole entry): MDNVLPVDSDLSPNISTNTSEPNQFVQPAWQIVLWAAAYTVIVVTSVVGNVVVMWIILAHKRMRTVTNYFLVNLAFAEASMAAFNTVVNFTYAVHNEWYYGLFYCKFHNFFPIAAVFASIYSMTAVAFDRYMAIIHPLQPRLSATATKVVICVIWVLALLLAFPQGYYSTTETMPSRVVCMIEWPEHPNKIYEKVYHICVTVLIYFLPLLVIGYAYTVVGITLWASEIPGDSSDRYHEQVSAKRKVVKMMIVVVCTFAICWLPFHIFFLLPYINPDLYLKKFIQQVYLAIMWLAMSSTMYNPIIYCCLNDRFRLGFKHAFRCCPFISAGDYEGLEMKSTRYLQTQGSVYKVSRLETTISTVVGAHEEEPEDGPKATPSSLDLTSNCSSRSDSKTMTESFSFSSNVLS

Mus musculus [2] = organism: Mus musculus; assay: Binding affinity by displacement of tritiated substance P from its binding sites on membrane preparations from mouse brain
Neuromedin-K receptor = target: T2, Neuromedin-K receptor (Rattus norvegicus, UniProt P16177); assay: Tested for antagonist activity against NK-3 receptor in rat portal vein by using Neurokinin B as agonist; type: functional; conditions: read-out: pA2 (converted)
T2 sequence (P16177 whole entry): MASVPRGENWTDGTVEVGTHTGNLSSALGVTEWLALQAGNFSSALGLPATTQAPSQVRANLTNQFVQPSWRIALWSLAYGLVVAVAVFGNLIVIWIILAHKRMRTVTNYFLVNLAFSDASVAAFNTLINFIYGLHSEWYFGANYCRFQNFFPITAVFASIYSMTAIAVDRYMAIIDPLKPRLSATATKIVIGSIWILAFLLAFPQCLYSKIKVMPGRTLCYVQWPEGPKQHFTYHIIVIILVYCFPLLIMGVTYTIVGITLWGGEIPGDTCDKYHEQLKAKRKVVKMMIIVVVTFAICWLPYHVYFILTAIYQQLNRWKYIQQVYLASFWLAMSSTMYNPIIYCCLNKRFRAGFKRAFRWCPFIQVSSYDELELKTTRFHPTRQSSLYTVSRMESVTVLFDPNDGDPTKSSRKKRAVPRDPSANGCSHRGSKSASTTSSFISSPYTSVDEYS
Method in brief: (§1)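 Isolated-organ contractile bioassays: SP on rabbit vena cava (NK-1), neurokinin A on rabbit pulmonary artery (NK-2), neurokinin B on rat portal vein (NK-3); antagonist apparent affinity expressed as pA2 by Schild plot.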

Substance-K receptor [3] = target: T3, Substance-K receptor (Homo sapiens, UniProt P21452); assay: Tested for binding affinity against human NK-2 receptor transfected on CHO cells using [125I]-His] NKA as radioligand; type: cell-based
T3 sequence (P21452 whole entry): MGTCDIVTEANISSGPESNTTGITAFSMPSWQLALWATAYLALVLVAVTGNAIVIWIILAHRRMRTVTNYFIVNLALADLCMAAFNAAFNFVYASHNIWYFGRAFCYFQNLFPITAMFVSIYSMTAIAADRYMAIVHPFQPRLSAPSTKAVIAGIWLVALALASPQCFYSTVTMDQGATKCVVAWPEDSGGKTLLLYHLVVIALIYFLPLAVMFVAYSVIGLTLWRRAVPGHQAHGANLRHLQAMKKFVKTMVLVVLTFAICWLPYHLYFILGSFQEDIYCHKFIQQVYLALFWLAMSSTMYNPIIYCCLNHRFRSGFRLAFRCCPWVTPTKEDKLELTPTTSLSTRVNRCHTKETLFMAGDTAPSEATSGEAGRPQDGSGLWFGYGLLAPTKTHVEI

[4] = target: Substance-P receptor (Oryctolagus cuniculus); assay: Tested for antagonist activity against NK1 receptor in rabbit vena cava by using substance P (SP) as agonist; conditions: read-out: pA2 (converted)
Mus musculus [5] = assay: Tested for antinociceptive activity in hot plate test at 60 min after 40 mg/kg oral administration in mouse; insoluble; type: functional, organism-based; parameters: dose 40 mg/kg; conditions: at 40 mg/kg
Method in brief: (§2)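 Male CD1 mice (25-30 g) on a 55 ± 0.2 °C plate; forepaw-licking latency measured 60 min after oral 40 mg/kg given in water (soluble) or 0.2% hydroxypropylcellulose (insoluble); % increase of reaction time versus vehicle controls; groups of 12 animals; Dunnett t-test.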

Substance-K receptor [6] = target: T4, Substance-K receptor (Oryctolagus cuniculus, UniProt P79218); assay: Tested for antagonist activity against NK-2 receptor in rabbit pulmonary artery by using Neurokinin A as agonist; type: functional; conditions: read-out: pA2 (converted); method in brief: as §1
T4 sequence (P79218 whole entry): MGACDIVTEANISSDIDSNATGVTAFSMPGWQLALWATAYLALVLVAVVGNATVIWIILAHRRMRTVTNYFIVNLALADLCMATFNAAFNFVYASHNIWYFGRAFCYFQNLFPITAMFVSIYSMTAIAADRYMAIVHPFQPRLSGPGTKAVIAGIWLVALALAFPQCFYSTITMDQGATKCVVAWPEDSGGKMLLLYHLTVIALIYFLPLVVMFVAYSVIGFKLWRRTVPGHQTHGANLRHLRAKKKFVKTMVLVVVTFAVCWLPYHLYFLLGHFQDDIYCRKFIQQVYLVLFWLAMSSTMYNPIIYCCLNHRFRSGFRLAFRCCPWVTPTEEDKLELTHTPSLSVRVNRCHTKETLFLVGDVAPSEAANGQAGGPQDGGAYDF

Substance-P receptor [7] = target: T5, Substance-P receptor (Rattus norvegicus, UniProt P14600); assay: Tested for the binding affinity against rat neurokinin-1 (NK-1) receptor transfected on CHO cells using [125I]-Tyr] SP as radioligand; type: cell-based
T5 sequence (P14600 whole entry): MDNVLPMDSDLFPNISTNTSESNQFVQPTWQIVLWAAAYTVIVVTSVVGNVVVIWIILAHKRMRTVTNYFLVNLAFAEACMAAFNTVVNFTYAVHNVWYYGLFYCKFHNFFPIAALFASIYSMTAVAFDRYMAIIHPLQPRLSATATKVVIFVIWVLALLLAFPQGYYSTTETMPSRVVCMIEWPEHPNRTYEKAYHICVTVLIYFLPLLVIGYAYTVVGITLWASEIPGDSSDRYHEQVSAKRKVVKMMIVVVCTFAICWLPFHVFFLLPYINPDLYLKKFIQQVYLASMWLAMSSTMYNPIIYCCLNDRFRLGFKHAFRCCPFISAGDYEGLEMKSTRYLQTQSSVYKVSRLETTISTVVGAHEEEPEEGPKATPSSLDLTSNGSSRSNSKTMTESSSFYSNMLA

Mus musculus [8] = assay: Tested for antinociceptive activity in hot plate test at 10 min after 0.5 mg/kg intravenous administration in mouse; insoluble; type: functional, organism-based; parameters: dose 0.5 mg/kg; conditions: at 0.5 mg/kg
Substance-K receptor [9] = target: T6, Substance-K receptor (Rattus norvegicus, UniProt P16610); assay: Tested for the binding affinity against rat neurokinin-2 (NK-2) receptor transfected on CHO cells using [125I]-His] NKA as radioligand; type: cell-based
T6 sequence (P16610 whole entry): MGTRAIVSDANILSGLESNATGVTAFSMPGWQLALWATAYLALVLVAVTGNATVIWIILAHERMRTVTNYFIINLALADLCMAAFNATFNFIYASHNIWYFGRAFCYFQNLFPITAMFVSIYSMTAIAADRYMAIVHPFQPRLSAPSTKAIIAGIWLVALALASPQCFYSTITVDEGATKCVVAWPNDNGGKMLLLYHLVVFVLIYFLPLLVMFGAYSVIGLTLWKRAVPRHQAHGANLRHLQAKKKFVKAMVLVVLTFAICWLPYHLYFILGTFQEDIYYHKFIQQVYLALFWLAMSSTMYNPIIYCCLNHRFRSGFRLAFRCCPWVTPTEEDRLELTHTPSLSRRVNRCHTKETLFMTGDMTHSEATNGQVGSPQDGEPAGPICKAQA

Rattus norvegicus [10] = organism: Rattus norvegicus; assay: Binding affinity by displacement of tritiated substance P from its binding sites on membrane preparations from rat brain
[11] = Solubility was evaluated; type: physicochemical
[12] = target: Substance-P receptor (Oryctolagus cuniculus); assay: Tested for antagonist activity against NK1 receptor in rabbit vena cava by using substance P (SP) as agonist; conditions: read-out: pA2 (converted); remark: listed apart in the source
Rattus norvegicus [13] = organism: Rattus norvegicus; assay: Tested for its ability to promote degranulation of rat peritoneal mast cells at 0.1 mM or lower; No degranulation; type: functional, cell-based
Method in brief: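 Peritoneal mast cells lavaged from male Sprague-Dawley rats (350-400 g), buffer pH 6.8, 2 × 10^4 cells/mL, preincubated 10 min at 37 °C, then exposed to compound (10^-7 to 10^-4 M, in water or DMSO) 10 min at 37 °C; iced, centrifuged; histamine in supernatant and pellet measured fluorimetrically with o-phthalaldehyde, as % of total.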

Mus musculus [14] = assay: Tested for antinociceptive activity against mouse hotplate test for 60 min after oral administration of 40 mg/kg (P*<0.05); type: functional; method in brief: as §2
Substance-K receptor [15] = target: T6, Substance-K receptor; assay: Tested for binding affinity against rat NK-2 receptor transfected on CHO cells using [125I]-His] NKA as radioligand; type: cell-based
Mus musculus [16] = assay: Tested for antinociceptive activity against mouse hotplate test for 10 min after intravenous injection at 0.5 […] (P*<0.05); type: functional
Mus musculus [17] = assay: Tested for antinociceptive activity against mouse hotplate test for 10 min after intravenous injection at 0.5 […] (P*<0.01); type: functional
Substance-P receptor [18] = target: T5, Substance-P receptor; assay: Tested for binding affinity against rat NK-1 receptor
Substance-K receptor [19] = target: T3, Substance-K receptor; assay: Tested for binding affinity against human NK-2 receptor
Substance-K receptor [20] = target: T6, Substance-K receptor; assay: Tested for binding affinity against rat NK-2 receptor
Substance-P receptor [21] = target: T1, Substance-P receptor; assay: Tested for binding affinity against human NK-1 receptor

For CC(=O)N[C@H](C(=O)N[C@H](Cc1cn(C=O)c2ccccc12)C(=O)N[C@@H](Cc1ccccc1)C(=O)N(C)Cc1ccccc1)C(C)O (stereo partly drawn), the IC50 (Substance-P receptor [1]) was 6 nM, the Ki (Mus musculus [2]) was 320 nM and the Kb (Neuromedin-K receptor) was 1580 nM. The IC50 (Substance-K receptor [3]) was 99 nM, the Kb [4] was 79.4 nM and the Increase (Mus musculus [5]) was “Insoluble”. The Kb (Substance-K receptor [6]) was 3980 nM, the IC50 (Substance-P receptor [7]) was 3400 nM and the Increase (Mus musculus [8]) was “Insoluble”. For the same molecule, the IC50 (Substance-K receptor [9]) was 824 nM and the Ki (Rattus norvegicus [10]) was 320 nM.
Work on CN(Cc1ccccc1)C(=O)[C@H](Cc1ccccc1)NC(=O)[C@@H](Cc1cn(C(=O)OCc2ccccc2)c2ccccc12)NC(=O)C[C@@H]1NC(=O)[C@@H]2C3CCC(CC3)N2C1=O yielded a solubility [11] of less than 10 µg/mL, a Kb (Neuromedin-K receptor) of 1580 nM and a Kb [12] of 158 nM. The Kb (Substance-K receptor [6]) was 1260 nM.
With CN(Cc1ccccc1)C(=O)[C@H](Cc1ccccc1)NC(=O)[C@@H](Cc1cn(C=O)c2ccccc12)NC(=O)C[C@@H]1NC(=O)[C@@H]2C3CCC(CC3)N2C1=O the solubility [11] was less than 10 µg/mL, the IC50 (Rattus norvegicus [13]) was “Not Active” and the Kb (Neuromedin-K receptor) was 12600 nM. It also gave an Increase (Mus musculus [14]) of 33%, an IC50 (Substance-K receptor [3]) of 17 nM and an IC50 (Substance-K receptor [15]) of 142 nM. For the same molecule, the Increase (Mus musculus [16]) was 51% and the Kb (Substance-K receptor [6]) was 12600 nM.
In the case of CN(Cc1ccccc1)C(=O)[C@H](Cc1ccccc1)NC(=O)[C@@H](Cc1c[nH]c2ccccc12)NC(=O)C[C@@H]1NC(=O)[C@@H]2C3CCC(CC3)N2C1=O, the solubility [11] is reported as less than 10 µg/mL, the IC50 (Rattus norvegicus [13]) is reported as “Not Active” and the Kb (Neuromedin-K receptor) is reported as 1580 nM. For the same molecule, the Increase (Mus musculus [17]) was 66%, the Increase (Mus musculus [14]) was 74% and the IC50 (Substance-K receptor [3]) was 65 nM. For the same molecule, the IC50 (Substance-K receptor [15]) was 65 nM and the Kb (Substance-K receptor [6]) was 2000 nM.
CC(C)C[C@H](NC(=O)[C@H](CC(C)C)NC(=O)[C@@H](Cc1c[nH]c2ccccc12)NC(=O)[C@H](Cc1ccccc1)NC(=O)[C@@H](Cc1c[nH]c2ccccc12)NC(=O)[C@H](CCC(N)=O)NC(=O)[C@H](CCC(N)=O)NC(=O)[C@@H]1CCCN1C(=O)[C@H](CCCCN)NC(=O)[C@@H]1CCCN1C(=O)[C@H](N)CCCN=C(N)N)C(N)=O (HELM PEPTIDE1{[dR].P.K.P.Q.Q.[dW].F.[dW].L.L.[am]}$$$$V2.0) showed a Ki (Mus musculus [2]) of 2600 nM, a Kb (Neuromedin-K receptor) of 631 nM and a Ki (Rattus norvegicus [10]) of 2600 nM.
With CN(Cc1ccccc1)C(=O)[C@H](Cc1ccccc1)NC(=O)[C@@H](Cc1cn(C(=O)CCC(=O)O)c2ccccc12)NC(=O)C[C@@H]1NC(=O)[C@@H]2C3CCC(CC3)N2C1=O the solubility [11] was 45000 µg/mL (≈ 57000 µM), the IC50 (Substance-P receptor [18]) was 14500 nM and the Kb (Neuromedin-K receptor) was 12600 nM. It also gave an Increase (Mus musculus [14]) of 53%, a Kb [12] of 126 nM and an IC50 (Substance-K receptor [19]) of 129 nM. The IC50 (Substance-K receptor [20]) was 388 nM, the Increase (Mus musculus [16]) was 42% and the Kb (Substance-K receptor [6]) was 15800 nM. The IC50 (Substance-P receptor [21]) was 85 nM.
Molecule CCCCCCCC(=O)n1cc(C[C@@H](NC(=O)C[C@@H]2NC(=O)[C@@H]3C4CCC(CC4)N3C2=O)C(=O)N[C@@H](Cc2ccccc2)C(=O)N(C)Cc2ccccc2)c2ccccc21 has a solubility [11] of less than 10 µg/mL, a Kb (Neuromedin-K receptor) of 12600 nM and a Kb [12] of 12600 nM. For the same molecule, the Kb (Substance-K receptor [6]) was 15800 nM.
